Our source for the IC50 values is ChEMBL document CHEMBL1158697, “Synthesis and biological evaluation of a natural ester sintenin and its synthetic analogues” (J Nat Prod, 2005).

For one experiment, the system named is PC-3. Kind of experiment: Cytotoxicity against human PC3 cells after 72 hrs by MTT assay. The experiment is classed as functional, cell-based. The note with it: PC-3, 72 h. In a few lines:
(§1)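 Cells allowed to attach as monolayers, then exposed to compounds at various concentrations in culture medium for 72 h; controls got deionized water (compound stock solvent). MTT added ([…]) for 3 h, supernatant removed, cells dissolved in DMSO, absorbance at 570 nm. CC50 = concentration reducing MTT signal 50% versus untreated controls.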

The test system of another experiment is HeLa. Kind of experiment: Cytotoxicity against human HeLa cells after 72 hrs by MTT assay. The experiment is classed as functional, cell-based. In a few lines:
as §1

The test system of another experiment is A549. Kind of experiment: Cytotoxicity against human A549 cells after 72 hrs by MTT assay. Format: functional, cell-based. As to conditions: A549, 72 h. In a few lines:
as §1

A further experiment concerns CNE. Kind of experiment: Cytotoxicity against human CNE cells after 72 hrs by MTT assay. The experiment is classed as functional, cell-based. In a few lines:
as §1

Experiment [1] can be described thus: Cytotoxicity against human Bel7404 cells after 72 hrs by MTT assay. Format: functional, cell-based. The note with it: BEL-7404, 72 h. In short, it runs like this:
as §1

Another experiment relates to KB. Kind of experiment: Cytotoxicity against human KB cells after 72 hrs by MTT assay. The experiment is classed as functional, cell-based. In a few lines: as §1
Experiment [2] is described as follows: Inhibition of alpha glucosidase. In a few lines:
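α-Glucosidase (25 µL at 0.2 U/mL) with p-nitrophenyl-α-D-glucopyranoside (25 µL of 23.2 mM), sample at various concentrations, in 67 mM phosphate buffer pH 6.8. Reaction stopped with 1 M Na2CO3; p-nitrophenol release read at 405 nm. Blanks lacked enzyme; negative control had buffer instead of sample; acarbose as positive control. Percent inhibition from corrected ODs; IC50 calculated from this.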

Regarding `O=C(/C=C/c1ccc(O)cc1)OC/C=C/c1ccccc1`, the 50% inhibitory concentration (IC50) in the experiment with PC-3 was 143 µM; in the experiment on HeLa, 160 µM; in the experiment on A549 it was 120 µM; in the experiment on CNE, 162 µM; in experiment [1] it was over 100 µg/mL; with KB, over 100 µg/mL. Moreover, 65 µM corresponded to half-maximal inhibition in experiment [2] (IC50).

Take `O=C(/C=C/c1ccc(O)c(O)c1)OC/C=C/c1ccccc1`: the concentration for half-maximal inhibition (IC50) in the experiment on PC-3 was 123 µM; with HeLa it was 171 µM; in the experiment with A549, 71 µM; in the experiment on CNE, 214 µM; in experiment [1] it was 91 µM; in the experiment on KB it was 54 µM. Further, half-maximal inhibition in experiment [2] (IC50) was put at 97 µM.

For `COc1ccc(/C=C/COC(=O)/C=C/c2cc(OC)c(OC)c(OC)c2)cc1OC`, the IC50 in the experiment on PC-3 is 80 µM; in the experiment with HeLa, 64 µM; in the experiment on A549, 172 µM; with CNE, over 100 µg/mL; in experiment [1] it was 212 µM; in the experiment with KB it was over 100 µg/mL.

In the case of `COc1ccc(/C=C/COC(=O)/C=C/c2ccc([N+](=O)[O-])cc2)cc1OC`, the half-inhibitory concentration (IC50) in the experiment on PC-3 is 212 µM; in the experiment on HeLa, over 100 µg/mL; in the experiment with A549, over 100 µg/mL; with CNE, over 100 µg/mL; in experiment [1] it was over 100 µg/mL; in the experiment with KB, 165 µM.

`COc1cc(/C=C/COC(=O)/C=C/c2cc(OC)c(OC)c(OC)c2)cc(OC)c1OC`: the half-maximal inhibitory concentration (IC50) with PC-3 was 189 µM; with HeLa, 43 µM; in the experiment on A549, 180 µM; in the experiment with CNE, 50 µM; in experiment [1], over 100 µg/mL; with KB, 206 µM. Further, in experiment [2], the IC50 is 110 µM.

For `O=C(CCc1ccc(O)c(O)c1)OCCCc1ccccc1`, the 50% inhibitory concentration (IC50) in the experiment on PC-3 is 189 µM; in the experiment with HeLa it was 171 µM; in the experiment on A549, 138 µM; in the experiment with CNE it was 235 µM; in experiment [1], over 100 µg/mL; with KB, 125 µM. In experiment [2], this compound yielded a half-inhibitory concentration (IC50) of 73 µM.

As for `COCOc1ccc(/C=C/C(=O)OC/C=C/c2ccc(OC)cc2)cc1`, the IC50 in the experiment with PC-3 was 226 µM; with HeLa, 46 µM; in the experiment on A549, over 100 µg/mL; in the experiment with CNE, over 100 µg/mL; in experiment [1], over 100 µg/mL; with KB it was over 100 µg/mL.

Take `COc1ccc(/C=C/COC(=O)/C=C/c2ccc(O)cc2)cc1`: the IC50 with PC-3 turned out to be 88 µM; with HeLa, 95 µM; in the experiment with A549, 72 µM; in the experiment with CNE, 40 µM; in experiment [1], 193 µM; in the experiment with KB it was 143 µM.

For the compound `COc1ccc(CCCOC(=O)CCc2cc(OC)c(OC)c(OC)c2)cc1OC`, the IC50 in the experiment on PC-3 is 104 µM; in the experiment with HeLa, over 100 µg/mL; with A549 it was over 100 µg/mL; with CNE, over 100 µg/mL; in experiment [1] it was over 100 µg/mL; in the experiment with KB, 124 µM.

Consider `COc1ccc(CCCOC(=O)CCc2ccc(O)cc2)cc1`, for which the IC50 in the experiment on PC-3 is 283 µM; in the experiment on HeLa it was over 100 µg/mL; with A549, 186 µM; with CNE, 287 µM; in experiment [1] it was 108 µM; in the experiment on KB, 820 µM.

As for `COCOc1ccc(/C=C/C(=O)OC/C=C/c2ccccc2)cc1OCOC`, the half-inhibitory concentration (IC50) in the experiment with PC-3 was over 1000 µM; with HeLa, over 1000 µM; with A549 it was over 100 µg/mL; with CNE, over 100 µg/mL; in experiment [1], over 100 µg/mL; with KB it was 202 µM.

Turning to `COc1ccc(/C=C/COC(=O)/C=C/c2ccc(OC)c(OC)c2)cc1OC`, the half-maximal inhibitory concentration (IC50) with PC-3 was 92 µM; in the experiment on HeLa it was 86.7 µM; with A549, 181 µM; in the experiment with CNE, over 100 µg/mL; in experiment [1] it was 136 µM; in the experiment on KB, 133 µM.

Consider `COc1ccc(/C=C/C(=O)OC/C=C/c2ccc(OC)c(OC)c2)cc1`, for which the IC50 in the experiment on PC-3 was 181 µM; in the experiment on HeLa, 167 µM; in the experiment on A549, over 100 µg/mL; in the experiment with CNE, over 100 µg/mL; in experiment [1], over 100 µg/mL; in the experiment with KB, over 100 µg/mL.

`C[C@H]1O[C@H](O[C@H]2[C@H](O)[C@@H](O)[C@@H](O[C@H]3[C@H](O)[C@@H](O)C(O)O[C@@H]3CO)O[C@@H]2CO)[C@H](O)[C@@H](O)[C@@H]1N[C@H]1C=C(CO)[C@@H](O)[C@H](O)[C@H]1O` (stereo partly drawn) [ACARBOSE] came in with a half-inhibitory concentration (IC50) in experiment [2] of 680 µM.
